As a reminder, the inhibition is the relative decrease from the control value, in per cent.

Our source for the inhibition values is ChEMBL document CHEMBL1811881, “Development of 3-substituted-androsterone derivatives as potent inhibitors of 17β-hydroxysteroid dehydrogenase type 3” (Bioorg Med Chem, 2011).

Molecules are shown by their SMILES.

Holding throughout (assay type): cell-based
Assay [1] addresses T1, 17-beta-hydroxysteroid dehydrogenase type 3 (Homo sapiens) (UniProt P37058).
T1 sequence (whole entry): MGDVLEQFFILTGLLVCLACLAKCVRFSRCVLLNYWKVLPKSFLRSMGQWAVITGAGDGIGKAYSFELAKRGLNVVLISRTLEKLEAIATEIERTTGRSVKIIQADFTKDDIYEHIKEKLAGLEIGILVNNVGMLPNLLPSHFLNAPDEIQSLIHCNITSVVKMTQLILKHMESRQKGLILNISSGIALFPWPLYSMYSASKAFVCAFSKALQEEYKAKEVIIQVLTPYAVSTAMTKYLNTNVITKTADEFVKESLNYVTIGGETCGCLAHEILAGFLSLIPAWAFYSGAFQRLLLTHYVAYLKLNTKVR
The experiment in a line: Inhibition of 17Beta-HSD3 expressed in homogenized HEK293 cells assessed as transformation of [14C]-4-androstene-3,17-dione into [14C]-testosterone in presence of NADPH at 0.01 uM. Summed up:
(§1)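 HEK-293 cells overexpressing 17β-HSD3 were briefly homogenized. The enzyme assay measured conversion of 50 nM [4-14C]-4-androstene-3,17-dione to [14C]-testosterone with NADPH in excess (5 mM). Inhibitor was dissolved in ethanol, and the ethanol-only control was used to derive % inhibition at each concentration. Error 10%.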

In assay [2] the target is T1, 17-beta-hydroxysteroid dehydrogenase type 3 (Homo sapiens). The experiment in a line: Inhibition of 17Beta-HSD3 expressed in intact HEK293 cells assessed as transformation of [14C]-4-androstene-3,17-dione into [14C]-testosterone in presence of NADPH at 0.1 uM after 1 hr incubation. The essentials: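 HEK-293 cells were grown in MEM with 10% FBS at 37 °C under 5% CO2, seeded at 200,000 cells/well, and transfected with 2 µg/well of a 17β-HSD3 expression plasmid. Intact cells then got 50 nM [4-14C]-4-androstene-3,17-dione plus inhibitor in ethanol (0.5% v/v) for 1 h. Radiolabelled steroids were extracted from the medium and quantified. Triplicate; % transformation was used to derive IC50.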

The target is the same in assay [3]. The experiment in a line: Inhibition of 17Beta-HSD3 expressed in homogenized HEK293 cells assessed as transformation of [14C]-4-androstene-3,17-dione into [14C]-testosterone in presence of NADPH at 0.1 uM. Summed up:
as §1

Assay [4] shares this target. The experiment in a line: Inhibition of 17Beta-HSD3 expressed in homogenized HEK293 cells assessed as transformation of [14C]-4-androstene-3,17-dione into [14C]-testosterone in presence of NADPH at 1 uM. The essentials:
as §1

For `C[C@]12CC[C@@]3(C[C@@H]1CC[C@@H]1[C@@H]2CC[C@]2(C)C(=O)CC[C@@H]12)CN(CCO)C(=O)O3`, the inhibition was 0% in assay [1], 16% in assay [2], 9% in assay [3] and 38% in assay [4].
Consider `C[C@]12CC[C@@]3(C[C@@H]1CC[C@@H]1[C@@H]2CC[C@]2(C)C(=O)CC[C@@H]12)CN(Cc1ccc(C(F)(F)F)cc1)C(=O)O3`, for which the inhibition in assay [1] is 25%; in assay [2], 43%; in assay [3], 80%.
As for `C[C@@H]1CN(Cc2ccc(C(F)(F)F)cc2C(F)(F)F)[C@@H](C)CN1C[C@@]1(O)CC[C@@]2(C)[C@@H](CC[C@@H]3[C@@H]2CC[C@]2(C)C(=O)CC[C@@H]32)C1`, the inhibition was 15% in assay [1], 21% in assay [2] and 71% in assay [3].
For `C[C@@H]1CN(C(=O)c2ccc(C(F)(F)F)cc2)[C@@H](C)CN1C[C@@]1(O)CC[C@@]2(C)[C@@H](CC[C@@H]3[C@@H]2CC[C@]2(C)C(=O)CC[C@@H]32)C1`, in that order: 17%, 61% and 91%.
Turning to `C[C@@H]1CN(Cc2cc(C(F)(F)F)ccc2C(F)(F)F)[C@@H](C)CN1C[C@@]1(O)CC[C@@]2(C)[C@@H](CC[C@@H]3[C@@H]2CC[C@]2(C)C(=O)CC[C@@H]32)C1`, the values for the inhibition in assay [1], in assay [2] and in assay [3] were 16%, 23% and 71%, respectively.
For `C[C@]12CC[C@](O)(CN3CCN(Cc4ccc(C(F)(F)F)cc4C(F)(F)F)CC3)C[C@@H]1CC[C@@H]1[C@@H]2CC[C@]2(C)C(=O)CC[C@@H]12`, in that order: 22%, 16% and 75%.
As for `C[C@]12CC[C@](O)(CN3CCN(Cc4cc(C(F)(F)F)cc(C(F)(F)F)c4)CC3)C[C@@H]1CC[C@@H]1[C@@H]2CC[C@]2(C)C(=O)CC[C@@H]12`, the values for the inhibition in assay [1], in assay [2] and in assay [3] were 25%, 25% and 83%, respectively.
With `C[C@]12CC[C@](O)(CN3CCN(C(=O)c4ccccc4C(F)(F)F)CC3)C[C@@H]1CC[C@@H]1[C@@H]2CC[C@]2(C)C(=O)CC[C@@H]12`, the inhibition in assay [1] came out at 31%; in assay [2], 62%; in assay [3] it was 86%.
For `C[C@]12CC[C@](O)(CN3CCN(C(=O)c4cccc(C(F)(F)F)c4)CC3)C[C@@H]1CC[C@@H]1[C@@H]2CC[C@]2(C)C(=O)CC[C@@H]12`, the inhibition was found to be 10% in assay [1], 91% in assay [2] and 92% in assay [3].
For `C[C@]12CC[C@@]3(C[C@@H]1CC[C@@H]1[C@@H]2CC[C@]2(C)C(=O)CC[C@@H]12)CN(Cc1cccc(C(F)(F)F)c1)C(=O)O3` the same measures were 16%, 36% and 80%.
Consider `C[C@]12CC[C@](O)(CN3CCN(C(=O)c4ccc(C(F)(F)F)cc4)CC3)C[C@@H]1CC[C@@H]1[C@@H]2CC[C@]2(C)C(=O)CC[C@@H]12`, for which the inhibition in assay [1] came out at 22%; in assay [2], 56%; in assay [3] it was 84%.
For `C[C@]12CC[C@](O)(CN3CCN(Cc4cccc(C(F)(F)F)c4)CC3)C[C@@H]1CC[C@@H]1[C@@H]2CC[C@]2(C)C(=O)CC[C@@H]12`, the inhibition was found to be 51% in assay [1], 52% in assay [2] and 88% in assay [3].
For `C[C@]12CC[C@](O)(CN3CCN(Cc4ccc(C(F)(F)F)cc4)CC3)C[C@@H]1CC[C@@H]1[C@@H]2CC[C@]2(C)C(=O)CC[C@@H]12`, in that order: 14%, 33% and 81%.
For `C[C@@H]1CN(C(=O)c2ccccc2)[C@@H](C)CN1C[C@@]1(O)CC[C@@]2(C)[C@@H](CC[C@@H]3[C@@H]2CC[C@]2(C)C(=O)CC[C@@H]32)C1` the same measures were 24%, 78% and 87%.
For `C[C@@H]1CN(S(=O)(=O)c2cccc(C(F)(F)F)c2)[C@@H](C)CN1C[C@@]1(O)CC[C@@]2(C)[C@@H](CC[C@@H]3[C@@H]2CC[C@]2(C)C(=O)CC[C@@H]32)C1`, the inhibition was found to be 32% in assay [1], 77% in assay [2] and 91% in assay [3].
For `C[C@@H]1CN(C(=O)C2CCCCC2)[C@@H](C)CN1C[C@@]1(O)CC[C@@]2(C)[C@@H](CC[C@@H]3[C@@H]2CC[C@]2(C)C(=O)CC[C@@H]32)C1` the same measures were 24%, 77% and 90%.
Regarding `C[C@@H]1CN(C(=O)c2cccc(C(F)(F)F)c2)[C@@H](C)CN1C[C@@]1(O)CC[C@@]2(C)[C@@H](CC[C@@H]3[C@@H]2CC[C@]2(C)C(=O)CC[C@@H]32)C1`, the inhibition in assay [1] came out at 28%; in assay [2] it was 70%; in assay [3], 89%.
Consider `COc1cccc(CN2C[C@@H](C)N(C[C@@]3(O)CC[C@@]4(C)[C@@H](CC[C@@H]5[C@@H]4CC[C@]4(C)C(=O)CC[C@@H]54)C3)C[C@@H]2C)c1`, for which the inhibition was determined as 19% in assay [1], 50% in assay [2] and 87% in assay [3].
Take `C[C@@H]1CN(S(=O)(=O)c2ccc(C(F)(F)F)cc2)[C@@H](C)CN1C[C@@]1(O)CC[C@@]2(C)[C@@H](CC[C@@H]3[C@@H]2CC[C@]2(C)C(=O)CC[C@@H]32)C1`: the inhibition in assay [1] came to 79%; in assay [2], 47%; in assay [3] it was 92%.
Regarding `COc1cccc(CN2CCN(C[C@@]3(O)CC[C@@]4(C)[C@@H](CC[C@@H]5[C@@H]4CC[C@]4(C)C(=O)CC[C@@H]54)C3)CC2)c1`, the inhibition was 21% in assay [1], 47% in assay [2] and 83% in assay [3].
Consider `C[C@@H]1CN(Cc2ccccc2C(F)(F)F)[C@@H](C)CN1C[C@@]1(O)CC[C@@]2(C)[C@@H](CC[C@@H]3[C@@H]2CC[C@]2(C)C(=O)CC[C@@H]32)C1`, for which the values for the inhibition in assay [1], in assay [2] and in assay [3] were 22%, 36% and 85%, respectively.
For `C[C@]12CC[C@](O)(CN3CCN(Cc4ccccc4C(F)(F)F)CC3)C[C@@H]1CC[C@@H]1[C@@H]2CC[C@]2(C)C(=O)CC[C@@H]12`, in that order: 18%, 20% and 86%.
Consider `C[C@]12CC[C@](O)(CN3CCN(S(=O)(=O)c4ccc(C(F)(F)F)cc4)CC3)C[C@@H]1CC[C@@H]1[C@@H]2CC[C@]2(C)C(=O)CC[C@@H]12`, for which the inhibition stood at 21% in assay [1], 34% in assay [2] and 78% in assay [3].
`C[C@]12CC[C@@]3(C[C@@H]1CC[C@@H]1[C@@H]2CC[C@]2(C)C(=O)CC[C@@H]12)CN(Cc1ccc(C(F)(F)F)nc1)C(=O)O3`: the inhibition in assay [1] was found to be 3%; in assay [2], 36%; in assay [3], 65%.
For `C[C@]12CC[C@](O)(CN3CCN(C(=O)c4ccccc4)CC3)C[C@@H]1CC[C@@H]1[C@@H]2CC[C@]2(C)C(=O)CC[C@@H]12` the same measures were 17%, 50% and 76%.
For `C[C@]12CC[C@](O)(CN3CCN(Cc4cc(C(F)(F)F)ccc4C(F)(F)F)CC3)C[C@@H]1CC[C@@H]1[C@@H]2CC[C@]2(C)C(=O)CC[C@@H]12` the same measures were 18%, 12% and 85%.
For `C[C@]12CC[C@@]3(C[C@@H]1CC[C@@H]1[C@@H]2CC[C@]2(C)C(=O)CC[C@@H]12)CN(Cc1cc(C(F)(F)F)cc(C(F)(F)F)c1)C(=O)O3`, in that order: 12%, 35% and 66%.
With `C[C@]12CC[C@](O)(CN3CCN(S(=O)(=O)c4ccccc4C(F)(F)F)CC3)C[C@@H]1CC[C@@H]1[C@@H]2CC[C@]2(C)C(=O)CC[C@@H]12`, the inhibition was 45% in assay [1], 63% in assay [2] and 92% in assay [3].
For `C[C@]12CC[C@@]3(C[C@@H]1CC[C@@H]1[C@@H]2CC[C@]2(C)C(=O)CC[C@@H]12)CN(Cc1ccccc1C(F)(F)F)C(=O)O3`, in that order: 17%, 35% and 81%.
Turning to `C[C@@H]1CN(Cc2ccc(C(F)(F)F)cc2)[C@@H](C)CN1C[C@@]1(O)CC[C@@]2(C)[C@@H](CC[C@@H]3[C@@H]2CC[C@]2(C)C(=O)CC[C@@H]32)C1`, the inhibition came to 14% in assay [1], 36% in assay [2] and 87% in assay [3].
For `C[C@@H]1CN(Cc2cc(C(F)(F)F)cc(C(F)(F)F)c2)[C@@H](C)CN1C[C@@]1(O)CC[C@@]2(C)[C@@H](CC[C@@H]3[C@@H]2CC[C@]2(C)C(=O)CC[C@@H]32)C1`, the inhibition in assay [1] was determined as 25%; in assay [2], 16%; in assay [3], 74%.
